Measurements reported in ChEMBL document CHEMBL5230180, “A cationic amphiphilic peptide chaperone rescues Aβ42 aggregation and cytotoxicity” (RSC Med Chem, 2023).
Values belong to the molecule of their own block, whether it stands above or below them. Activity calls are given as the source filed them. No cut-off for these calls is given here.

What was measured:
[1] = molecular target: Amyloid-beta precursor protein (Homo sapiens) (UniProt P05067); assay: Inhibition of amyloid beta 42 (unknown origin) aggregation assessed as reduction in fluorescence intensity measured for 48 hrs by ThT fluorescence assay
Outline: (§1)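 Soluble (pre-aggregation) Aβ42 at 25 μM with 20 μM ThT, incubated with peptide at 0.1–10 equivalents (2.5–250 μM) in 10 mM sodium phosphate, 150 mM NaCl, 1 mM EDTA, pH 7.4; time-dependent ThT fluorescence monitored, normalized to Aβ42 alone.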

[2] = molecular target: Amyloid-beta precursor protein (Homo sapiens) (UniProt P05067); assay: Inhibition of amyloid beta 42 (unknown origin) aggregation assessed as half time for Abeta42 aggregation at Abeta42:compound concentration ratio of 1:1 by ThT fluorescence assay (reference value: 9.34 +/-0.25 hrs)
[3] = molecular target: Amyloid-beta precursor protein (Homo sapiens) (UniProt P05067); assay: Inhibition of amyloid beta 42 (unknown origin) aggregation assessed as lag time for Abeta42 aggregation at Abeta42:compound concentration ratio of 1:1 by ThT fluorescence assay (reference value: 6.35 +/-0.32 hrs)
SH-SY5Y [4] = assay: Protection against Abeta42-induced cytotoxicity in human SH-SY5Y cells assessed as increase in cell viability at Abeta42:compound concentration ratio of 1:1 incubated for 24 hrs by MTT assay; type: functional, cell-based
Outline: (§2)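 SH-SY5Y cells given 10 μM soluble Aβ42 with peptide (1, 2, 3, 5, 10, 30 μM; 1:1 for comparison) at 37 °C up to 24 h; MTT formazan read-out relative to cells without peptide or Aβ42; IC50 from dose–response.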

SH-SY5Y [5] = assay: Cytotoxicity against human SH-SY5Y cells assessed as reduction in cell viability at 30 uM incubated for 24 hrs by MTT assay; type: toxicity, cell-based
Outline: (§3)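 SH-SY5Y neuronal cells exposed to peptide alone (1–30 μM) at 37 °C up to 24 h; viability by MTT conversion to formazan, compared with untreated control cells.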

[6] = molecular target: Amyloid-beta precursor protein (Homo sapiens) (UniProt P05067); assay: Inhibition of amyloid beta 42 (unknown origin) aggregation assessed as fluorescence intensity at compound:Abeta42 concentration ratio of 0.5:1 measured for 48 hrs by ThT fluorescence assay; parameters: scale not given: the % may be the effect or the level left; outline: as §1
[7] = molecular target: Amyloid-beta precursor protein (Homo sapiens) (UniProt P05067); assay: Inhibition of amyloid beta 42 (unknown origin) aggregation assessed as fluorescence intensity at compound:Abeta42 concentration ratio of 1:1 measured for 48 hrs by ThT fluorescence assay; parameters: scale not given: the % may be the effect or the level left; outline: as §1
[8] = molecular target: Amyloid-beta precursor protein (Homo sapiens) (UniProt P05067); assay: Inhibition of amyloid beta 42 (unknown origin) aggregation assessed as reduction in fluorescence intensity at Abeta42:compound concentration ratio of 1:3 measured for 48 hrs by ThT fluorescence assay; outline: as §1
[9] = molecular target: Amyloid-beta precursor protein (Homo sapiens) (UniProt P05067); assay: Inhibition of amyloid beta 42 (unknown origin) aggregation assessed as reduction in fluorescence intensity at Abeta42:compound concentration ratio of 1:5 measured for 48 hrs by ThT fluorescence assay; outline: as §1
[10] = molecular target: Amyloid-beta precursor protein (Homo sapiens) (UniProt P05067); assay: Inhibition of amyloid beta 42 (unknown origin) aggregation assessed as reduction in fluorescence intensity at Abeta42:compound concentration ratio of 1:10 measured for 48 hrs by ThT fluorescence assay; outline: as §1
[11] = molecular target: Amyloid-beta precursor protein (Homo sapiens) (UniProt P05067); assay: Inhibition of amyloid beta 42 (unknown origin) aggregation assessed as half time for Abeta42 aggregation at Abeta42:compound concentration ratio of 1:0.5 by ThT fluorescence assay (reference value: 9.34 +/-0.25 hrs)
[12] = molecular target: Amyloid-beta precursor protein (Homo sapiens) (UniProt P05067); assay: Inhibition of amyloid beta 42 (unknown origin) aggregation assessed as lag time for Abeta42 aggregation at Abeta42:compound concentration ratio of 1:0.5 by ThT fluorescence assay (reference value: 6.35 +/-0.32 hrs)
[13] = molecular target: Amyloid-beta precursor protein (Homo sapiens) (UniProt P05067); assay: Inhibition of amyloid beta 42 (unknown origin) aggregation assessed as fluorescence intensity at 0.1 equivalents measured for 48 hrs by ThT fluorescence assay; parameters: scale not given: the % may be the effect or the level left; conditions: dose 0.1 equiv; outline: as §1
[14] = molecular target: Amyloid-beta precursor protein (Homo sapiens) (UniProt P05067); assay: Inhibition of amyloid beta 42 (unknown origin) aggregation assessed as fluorescence intensity at 0.3 equivalents measured for 48 hrs by ThT fluorescence assay; parameters: scale not given: the % may be the effect or the level left; conditions: dose 0.3 equiv; outline: as §1
[15] = molecular target: Amyloid-beta precursor protein (Homo sapiens) (UniProt P05067); assay: Disruption of aggregated Amyloid beta 42 fibrils (unknown origin) assessed as reduction in fluorescence intensity at compound:Abeta42 concentration ratio of 1:1 treated with compound after 16 hrs of incubation of Abeta42 in solution by ThT fluorescence assay
Outline: (§4)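 Aβ42 (25 μM) preincubated with 20 μM ThT at 37 °C; peptide added at 1:1 after 16 or 24 h, incubation continued and ThT fluorescence followed over time; buffer 10 mM sodium phosphate, 150 mM NaCl, 1 mM EDTA, pH 7.4.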

[16] = molecular target: Amyloid-beta precursor protein (Homo sapiens) (UniProt P05067); assay: Disruption of aggregated Amyloid beta 42 fibrils (unknown origin) assessed as reduction in fluorescence intensity at compound:Abeta42 concentration ratio of 1:1 treated with compound after 24 hrs of incubation of Abeta42 in solution by ThT fluorescence assay; outline: as §4
[17] = molecular target: Amyloid-beta precursor protein (Homo sapiens) (UniProt P05067); assay: Inhibition of amyloid beta 42 (unknown origin) aggregation assessed as aggregated particle size at equimolar concentration with Abeta42 incubated for 24 hrs by Dynamic light scattering based analysis (reference value: 800 nm)
Outline: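 Dynamic light scattering of 10 μM Aβ42 with or without peptide after 24 h at 37 °C; frequency distribution of particle diameter.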

[18] = molecular target: Amyloid-beta precursor protein (Homo sapiens) (UniProt P05067); assay: Inhibition of amyloid beta 42 (unknown origin) aggregation assessed as reduction in fluorescence intensity at equimolar concentration with Abeta42 incubated for 48 hrs by ThT laser scanning confocal microscopy
[19] = molecular target: Amyloid-beta precursor protein (Homo sapiens) (UniProt P05067); assay: Inhibition of amyloid beta 42 (unknown origin) aggregation assessed as reduction in Abeta42 fibrillar network at compound:Abeta42 concentration ratio of 1:1 incubated for 48 hrs by HR-TEM analysis
Outline: (§5)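 10 μM soluble Aβ42 incubated at 37 °C for about 48 h alone or with peptide (1:1; 10 μM); fibril morphology imaged by HR-TEM and AFM.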

[20] = molecular target: Amyloid-beta precursor protein (Homo sapiens) (UniProt P05067); assay: Inhibition of amyloid beta 42 (unknown origin) aggregation assessed as reduction in Abeta42 fibrillar network at 10 uM incubated for 48 hrs by AFM analysis; outline: as §5
[21] = molecular target: Amyloid-beta precursor protein (Homo sapiens) (UniProt P05067); assay: Inhibition of amyloid beta 42 (unknown origin) aggregation assessed as decrease in absorbance at 450 nm at Abeta42:compound concentration ratio of 1:0.5 to 1:10 incubated for up to 24 hrs by ELISA
Outline: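 Aβ42 in PBS preincubated 24 h with peptide (0.5–10 equivalents), then captured on oligomer-specific monoclonal antibody-coated wells; detection via biotinylated antibody, streptavidin-HRP and TMB, absorbance 450 nm; peptide-alone wells included.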

[22] = molecular target: Amyloid-beta precursor protein (Homo sapiens) (UniProt P05067); assay: Inhibition of amyloid beta 42 (unknown origin) aggregation assessed as transformation of random coil structure to helical secondary structure with CD minima at 205 nm and 221 nm at Abeta42:compound concentration ratio of 1:1 incubated for 24 hrs by circular dichroism analysis
Outline: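 CD spectra of 50 μM soluble Aβ42 in PBS at 0 h and after 24 h at room temperature, alone or with equimolar (50 μM) peptide; peptide alone also recorded.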

SH-SY5Y [23] = assay: Cytotoxicity against human SH-SY5Y cells assessed as reduction in cell viability upto 30 uM incubated for 24 hrs by MTT assay; type: toxicity, cell-based; outline: as §3
SH-SY5Y [24] = assay: Protection against Abeta42-induced cytotoxicity in human SH-SY5Y cells assessed as increase in cell viability incubated for 24 hrs in presence of 10 uM Abeta42 by MTT assay; type: functional, cell-based; outline: as §2
[25] = Hemolytic activity against red blood cells (unknown origin) upto 250 uM; type: toxicity, cell-based; conditions: erythrocyte
Outline: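 Red blood cells treated with a range of peptide concentrations up to 250 μM; haemolysis assessed.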

[26] = molecular target: Amyloid-beta precursor protein (Homo sapiens) (UniProt P05067); assay: Inhibition of 15N-labeled amyloid beta 42 (unknown origin) aggregation assessed as Abeta42 conformational reorganization by measuring changes in positions of Abeta42 cross-peaks at Abeta42:compound concentration ratio of 1:1 by 1H-15N HSQC NMR spectral analysis

Amyloid-beta precursor protein (Homo sapiens), sequence (P05067 whole entry): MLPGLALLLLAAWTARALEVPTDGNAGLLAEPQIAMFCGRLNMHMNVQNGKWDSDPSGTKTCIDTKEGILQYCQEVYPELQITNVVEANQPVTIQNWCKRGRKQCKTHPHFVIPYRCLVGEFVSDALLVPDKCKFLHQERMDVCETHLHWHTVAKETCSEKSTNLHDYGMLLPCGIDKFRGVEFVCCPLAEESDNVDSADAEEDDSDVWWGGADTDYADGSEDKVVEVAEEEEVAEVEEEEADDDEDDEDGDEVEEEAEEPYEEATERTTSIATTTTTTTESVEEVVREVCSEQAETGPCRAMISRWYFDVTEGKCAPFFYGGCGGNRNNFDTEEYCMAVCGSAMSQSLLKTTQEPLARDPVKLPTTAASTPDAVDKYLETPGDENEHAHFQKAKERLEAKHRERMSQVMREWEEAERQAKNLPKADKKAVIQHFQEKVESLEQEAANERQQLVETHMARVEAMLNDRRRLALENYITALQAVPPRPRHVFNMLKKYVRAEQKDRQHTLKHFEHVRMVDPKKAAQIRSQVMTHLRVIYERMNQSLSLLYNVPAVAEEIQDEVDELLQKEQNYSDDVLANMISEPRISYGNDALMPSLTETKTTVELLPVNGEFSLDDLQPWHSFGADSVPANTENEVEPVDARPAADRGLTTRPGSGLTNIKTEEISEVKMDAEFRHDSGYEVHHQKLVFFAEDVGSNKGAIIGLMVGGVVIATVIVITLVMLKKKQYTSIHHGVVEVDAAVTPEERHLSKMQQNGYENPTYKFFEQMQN

inhibition [1]: Dose-Dependent Effect
T1/2 [2]: 9.59 h
TIME [3]: 0.75 h
Molecule: Ac-KLAKLAKKLAKL-NH2
Activity (SH-SY5Y [4]): Active
Activity (SH-SY5Y [5]): Non-Toxic

inhibition [1]: inactive
Molecule: Ac-ALAALALALAALAAL-NH2

inhibition [1]: Dose-Dependent Effect
T1/2 [2]: 8.22 h
TIME [3]: 2.14 h
Molecule: Ac-KLAKLAKL-NH2
Activity (SH-SY5Y [4]): Active
Activity (SH-SY5Y [5]): Non-Toxic

Activity [6]: 20%
Activity [7]: < 3%
inhibition [8]: Active
inhibition [9]: Active
inhibition [10]: Active
T1/2 [11]: 6.09 h
TIME [12]: 1.8 h
Activity [13]: 40%
Activity [14]: 30%
Activity [15]: Active
Activity [16]: Active
Activity [17]: 100 nm
inhibition [18]: Active
inhibition [19]: Active
inhibition [20]: Active
inhibition [21]: Active
inhibition [22]: Active
Activity [26]: Active
Molecule: CC(=O)N[C@@H](CCCCN)C(=O)N[C@@H](CC(C)C)C(=O)N[C@@H](C)C(=O)N[C@@H](CCCCN)C(=O)N[C@@H](CC(C)C)C(=O)N[C@@H](C)C(=O)N[C@@H](CCCCN)C(=O)N[C@@H](CCCCN)C(=O)N[C@@H](CC(C)C)C(=O)N[C@@H](C)C(=O)N[C@@H](CCCCN)C(=O)N[C@@H](CC(C)C)C(=O)N[C@@H](C)C(=O)N[C@@H](CCCCN)C(=O)N[C@@H](CC(C)C)C(N)=O
Activity (SH-SY5Y [23]): Non-Toxic
Activity (SH-SY5Y [4]): Active
IC50 (SH-SY5Y [24]): 8.73 µM
Activity [25]: Non-Toxic
